Source: ChEMBL document CHEMBL1155284, “Synthesis and antibacterial activity of some new thiadiaza/triazaphospholes, thiadiaza/triaza/tetrazaphosphinines and thiadiaza/tetrazaphosphepines containing 1,2,4-triazinone moiety” (Eur J Med Chem, 2009)
≈ marks a conversion by molar mass, not a printed value.

Columns and labels:
Staphylococcus aureus [1] = test: Antimicrobial activity against Staphylococcus aureus MTCCB 737 at 100 ug/mL after 16 to 20 hrs by disk diffusion method; assay type: functional; conditions: read-out: DIZ
How it was run: (§1)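 Nutrient agar disc diffusion with compounds at 100 µg/mL and DMSO as blank. Plates were incubated 16–20 h at 37 °C, then inhibition zone diameter was measured. Zones of 12 mm or less were scored resistant, 13–17 mm moderate, and 18 mm or more maximum inhibition.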

[2] = tested on: Staphylococcus epidermidis; test: Antimicrobial activity against Staphylococcus epidermidis MTCCB 1824 at 100 ug/mL after 16 to 20 hrs by disk diffusion method; assay type: functional; conditions: read-out: DIZ; how it was run: as §1
Escherichia coli [3] = test: Antimicrobial activity against Escherichia coli MTCCB 1652 at 100 ug/mL after 16 to 20 hrs by disk diffusion method; assay type: functional; conditions: read-out: DIZ; how it was run: as §1
Pseudomonas aeruginosa [4] = test: Antimicrobial activity against Pseudomonas aeruginosa ATCC 27853 at 100 ug/mL after 16 to 20 hrs by disk diffusion method; assay type: functional; conditions: read-out: DIZ; how it was run: as §1
Staphylococcus aureus [5] = test: Antimicrobial activity against Staphylococcus aureus MTCCB 737 after 24 hrs by tube dilution technique; assay type: functional; conditions: MTCCB 737, 24 h
How it was run: (§2)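 Tube dilution in nutrient broth at 3.12, 6.25, 12.5, 25 and 50 µg/mL. Each tube received 100 µL of standardized bacterial suspension (10^7 cell/mL). Tubes were incubated at 37 °C for 24 h. MIC was the lowest concentration that maintained or reduced inoculum viability.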

[6] = tested on: Staphylococcus epidermidis; test: Antimicrobial activity against Staphylococcus epidermidis MTCCB 1824 after 24 hrs by tube dilution technique; assay type: functional; conditions: MTCCB 1824, 24 h; how it was run: as §2
Escherichia coli [7] = test: Antimicrobial activity against Escherichia coli MTCCB 1652 after 24 hrs by tube dilution technique; assay type: functional; conditions: MTCCB 1652, 24 h; how it was run: as §2
Pseudomonas aeruginosa [8] = test: Antimicrobial activity against Pseudomonas aeruginosa ATCC 27853 after 24 hrs by tube dilution technique; assay type: functional; conditions: ATCC 27853, 24 h; how it was run: as §2
[9] = (§3) Toxicity against Artemia salina larvae after 24 hrs; assay type: organism-based; conditions: in vivo
How it was run: (§4)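 Brine shrimp lethality test. Artemia salina eggs were hatched 48 h at 37 °C in filtered sea salt solution (38 g/L) with constant oxygen to give nauplii. Stock was 10 mg compound in 2 mL DMSO, diluted to 80, 40, 20, 10 and 5 µg/mL in triplicate vials, about 10 nauplii each, with a DMSO control. LC50 is the mean of three values.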

Staphylococcus aureus [10] = test: Antimicrobial activity against Staphylococcus aureus MTCCB 737 at 30 ug/mL after 16 to 20 hrs by disk diffusion method; assay type: functional; conditions: read-out: DIZ
How it was run: (§5)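 Nutrient agar disc diffusion with the reference drug tetracycline at 30 µg/mL and DMSO as blank. Plates were incubated 16–20 h at 37 °C, then inhibition zone diameter was measured. Zones of 12 mm or less were scored resistant, 13–17 mm moderate, and 18 mm or more maximum inhibition.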

[11] = tested on: Staphylococcus epidermidis; test: Antimicrobial activity against Staphylococcus epidermidis MTCCB 1824 at 30 ug/mL after 16 to 20 hrs by disk diffusion method; assay type: functional; conditions: read-out: DIZ; how it was run: as §5
Escherichia coli [12] = test: Antimicrobial activity against Escherichia coli MTCCB 1652 at 30 ug/mL after 16 to 20 hrs by disk diffusion method; assay type: functional; conditions: read-out: DIZ; how it was run: as §5
Pseudomonas aeruginosa [13] = test: Antimicrobial activity against Pseudomonas aeruginosa ATCC 27853 at 30 ug/mL after 16 to 20 hrs by disk diffusion method; assay type: functional; conditions: read-out: DIZ; how it was run: as §5
Pseudomonas aeruginosa [14] = test: Antimicrobial activity against Pseudomonas aeruginosa ATCC 27853
Artemia salina = test: as §3; assay type: organism-based; conditions: in vivo, 24 h; how it was run: as §4

Compound	zone of inhibition at 100 µg/mL (Staphylococcus aureus [1]) [mm]	zone of inhibition at 100 µg/mL [2] [mm]	zone of inhibition at 100 µg/mL (Escherichia coli [3]) [mm]	zone of inhibition at 100 µg/mL (Pseudomonas aeruginosa [4]) [mm]	MIC (Staphylococcus aureus [5]) [µg/mL]	MIC [6] [µg/mL]	MIC (Escherichia coli [7]) [µg/mL]	MIC (Pseudomonas aeruginosa [8]) [µg/mL]	LC50 at 24 h [9] [µg/mL]	zone of inhibition at 30 µg/mL (Staphylococcus aureus [10]) [mm]	zone of inhibition at 30 µg/mL [11] [mm]	zone of inhibition at 30 µg/mL (Escherichia coli [12]) [mm]	zone of inhibition at 30 µg/mL (Pseudomonas aeruginosa [13]) [mm]	diameter of the inhibition zone (DIZ) (Pseudomonas aeruginosa [14]) [mm]	LC50 (Artemia salina) [µg/mL]
CC1=Nn2c(nnc(C)c2=O)SP1(c1ccccc1)(c1ccccc1)c1ccccc1	20	19	19	22	25 (≈ 56.2 µM)	25 (≈ 56.2 µM)	12.5 (≈ 28.1 µM)	12.5 (≈ 28.1 µM)	–	–	–	–	–	–	–
Cc1nnc2n(c1=O)NP(=O)(c1ccccc1)S2 (stereo not drawn)	20	17	21	23	25 (≈ 89.2 µM)	25 (≈ 89.2 µM)	12.5 (≈ 44.6 µM)	12.5 (≈ 44.6 µM)	7.85 (≈ 28 µM)	–	–	–	–	–	–
Cc1nnc(S)n(N)c1=O	13	14	14	15	50 (≈ 316 µM)	50 (≈ 316 µM)	50 (≈ 316 µM)	25 (≈ 158 µM)	–	–	–	–	–	–	–
Cc1nnc(N)n(N)c1=O	16	15	14	13	25 (≈ 177 µM)	25 (≈ 177 µM)	50 (≈ 354 µM)	50 (≈ 354 µM)	–	–	–	–	–	–	–
Cc1nnc(NN)n(N)c1=O	17	15	15	15	50 (≈ 320 µM)	50 (≈ 320 µM)	25 (≈ 160 µM)	50 (≈ 320 µM)	–	–	–	–	–	–	–
CCOP1(=O)Sc2nnc(C)c(=O)n2NC1c1ccc(Cl)cc1 (stereo not drawn)	27	23	15	20	6.25 (≈ 16.8 µM)	6.25 (≈ 16.8 µM)	50 (≈ 134 µM)	25 (≈ 67.1 µM)	13.8 (≈ 37.1 µM)	–	–	–	–	–	–
Cc1nnc2n(c1=O)N=C(c1ccccc1)CP(c1ccccc1)(c1ccccc1)(c1ccccc1)S2	21	19	16	19	25 (≈ 48 µM)	12.5 (≈ 24 µM)	50 (≈ 96 µM)	50 (≈ 96 µM)	–	–	–	–	–	–	–
CN(C)[C@@H]1C(O)=C(C(N)=O)C(=O)[C@@]2(O)C(O)=C3C(=O)c4c(O)cccc4[C@@](C)(O)[C@H]3C[C@@H]12 [TETRACYCLINE]	–	–	–	–	6.25 (≈ 14.1 µM)	6.25 (≈ 14.1 µM)	6.25 (≈ 14.1 µM)	6.25 (≈ 14.1 µM)	–	30	25	28	29	29	–
BLEOMYCIN	–	–	–	–	–	–	–	–	–	–	–	–	–	–	0.41
